The source made the active and inactive calls. The calls are words filed in the database; no cut-off is given here.

Consider two molecules from ChEMBL document CHEMBL4052629, “Scutellarin derivatives as apoptosis inducers: Design, synthesis and biological evaluation” (Eur J Med Chem, 2017).

Data set [1] has as its system HepG2. The data set can be described thus: Cell cycle arrest in human HepG2 cells assessed as accumulation at G1 phase at 0.3 uM after 72 hrs by propidium iodide staining-based flow cytometric analysis (reference value: 34%). In kind it is functional. In short, it runs like this:
(§1)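 Concentrations used were 0, 0.3, 0.6 and 1.2 μM in HepG2 and 0, 0.16, 0.31 and 1.25 μM in PC-3, with untreated cells as control, for 72 h. Cells were trypsinized, washed in PBS, fixed in cold ethanol at 4 °C overnight, then incubated 30 min in PBS containing RNase A and propidium iodide. DNA content was read by flow cytometry to give phase distribution.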

For data set [2], the system named is HepG2. In words: Cell cycle arrest in human HepG2 cells assessed as accumulation at G2/M phase at 0.6 uM after 72 hrs by propidium iodide staining-based flow cytometric analysis (reference value: 21.4%). In kind it is functional. In short, it runs like this: as §1
Background: Flow cytometry measures light scatter and fluorescence of single cells or particles in a stream.

Data set [3] concerns HepG2. In words: Cell cycle arrest in human HepG2 cells assessed as accumulation at S phase at 0.6 uM after 72 hrs by propidium iodide staining-based flow cytometric analysis (reference value: 44.6%). The data set is classed as functional. A digest of the protocol:
as §1

Data set [4] has as its system HepG2. The data set can be described thus: Cell cycle arrest in human HepG2 cells assessed as accumulation at S phase at 1.2 uM after 72 hrs by propidium iodide staining-based flow cytometric analysis (reference value: 44.6%). In kind it is functional. In short, it runs like this:
as §1

The subject of data set [5] is HepG2. The data set can be described thus: Induction of apoptosis in human HepG2 cells assessed as cell shrinkage at 0.3 to 0.6 uM after 48 hrs by Hoechst 33258 staining-based fluorescent microscopic analysis. The data set is classed as functional. A digest of the protocol: (§2)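 HepG2 cells grown on coverslips were treated for 48 h at 0.3, 0.6 or 1.2 μM, then fixed in 4% paraformaldehyde for 10 min. After PBS washes, cells were stained with Hoechst 33258 for 5 min and washed again. Nuclear morphology was examined by fluorescence imaging at 350 nm excitation and 460 nm emission.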

The test system of data set [6] is HepG2. The data set can be described thus: Induction of apoptosis in human HepG2 cells assessed as chromatin condensation at 0.3 to 0.6 uM after 48 hrs by Hoechst 33258 staining-based fluorescent microscopic analysis. In kind it is functional, cell-based. A digest of the protocol:
as §2

Data set [7] has as its system HepG2. The data set can be described thus: Induction of apoptosis in human HepG2 cells assessed as nuclear fragmentation at 1.2 uM after 48 hrs by Hoechst 33258 staining-based fluorescent microscopic analysis. In kind it is functional, cell-based. In short, it runs like this: as §2
Data set [8] deals with HepG2. The data set can be described thus: Induction of apoptosis in human HepG2 cells assessed as viable cells at 0.3 uM after 72 hrs by Annexin V-APC/7-AAD or propidium iodide staining-based flow cytometric analysis (reference value: 90.08%). The data set is classed as functional. The note with it: HepG2, 72 h, read-out: Activity.
Data set [9] deals with HepG2. The data set can be described thus: Induction of apoptosis in human HepG2 cells assessed as necrotic cells at 0.3 uM after 72 hrs by Annexin V-APC/7-AAD or propidium iodide staining-based flow cytometric analysis (reference value: 1.87%). The data set is classed as functional.
Data set [10] relates to HepG2. The data set can be described thus: Induction of apoptosis in human HepG2 cells assessed as viable cells at 1.2 uM after 72 hrs by Annexin V-APC/7-AAD or propidium iodide staining-based flow cytometric analysis (reference value: 90.08%). As to conditions: HepG2, 72 h, read-out: Activity. In kind it is functional.
For data set [11], the system named is L02. In words: Induction of apoptosis in human LO2 cells assessed as necrotic cells at 50 uM after 72 hrs by Annexin V-FITC/7-AAD or propidium iodide staining-based flow cytometric analysis (reference value: 1.99%). In kind it is cell-based. As to conditions: l02, 72 h.
In data set [12] the test system is L02. The data set can be described thus: Induction of apoptosis in human LO2 cells assessed as necrotic cells at 1.2 uM after 72 hrs by Annexin V-FITC/7-AAD or propidium iodide staining-based flow cytometric analysis (reference value: 1.99%). The data set is classed as cell-based. As to conditions: l02, 72 h.
In data set [13] the test system is HepG2. The data set can be described thus: Induction of apoptosis in human HepG2 cells assessed as reduction in procaspase-3 expression levels at 2 uM after 24 hrs by membrane-based sandwich immunoassay. In kind it is functional, cell-based. In short, it runs like this: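 HepG2 cells exposed to 2 μM for 24 h. Proteins extracted per kit protocol. Relative levels of 35 apoptosis-related proteins measured on a human apoptosis antibody array.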

Data set [14] deals with PC-3. The data set can be described thus: Cell cycle arrest in human PC3 cells assessed as accumulation at G1 phase at 0.16 uM after 72 hrs by propidium iodide staining-based flow cytometric analysis (reference value: 53.36%). The data set is classed as functional. In short, it runs like this:
as §1

The test system of data set [15] is PC-3. The data set can be described thus: Cell cycle arrest in human PC3 cells assessed as accumulation at G2/M phase at 0.16 uM after 72 hrs by propidium iodide staining-based flow cytometric analysis (reference value: 10.19%). In kind it is functional. In short, it runs like this:
as §1

Data set [16] has as its system PC-3. The data set can be described thus: Cell cycle arrest in human PC3 cells assessed as accumulation at S phase at 0.31 uM after 72 hrs by propidium iodide staining-based flow cytometric analysis (reference value: 36.46%). The data set is classed as functional. A digest of the protocol: as §1
Data set [17] concerns PC-3. In words: Induction of apoptosis in human PC3 cells assessed as cell shrinkage at 0.16 to 1.25 uM after 48 hrs by Hoechst 33258 staining-based fluorescent microscopic analysis. In kind it is functional. A digest of the protocol: (§3)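 PC-3 cells grown on sterile cover slips were exposed to 0, 0.16, 0.31 or 1.25 μM, or vehicle, for 48 h. Then fixed with 4% paraformaldehyde for 10 min, washed twice in PBS, stained with Hoechst 33258 for 5 min and washed again. Nuclei imaged at 350 nm excitation and 460 nm emission.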

Data set [18] deals with PC-3. The data set can be described thus: Induction of apoptosis in human PC3 cells assessed as reduction in adherent cells at 0.16 to 1.25 uM after 48 hrs by Hoechst 33258 staining-based fluorescent microscopic analysis. In kind it is functional, cell-based. A digest of the protocol: as §3
In data set [19] the test system is PC-3. In words: Induction of apoptosis in human PC3 cells assessed as rupture of cell membrane at 0.16 to 1.25 uM after 48 hrs by Hoechst 33258 staining-based fluorescent microscopic analysis. The data set is classed as functional. A digest of the protocol:
as §3

Data set [20] has as its system PC-3. In words: Induction of apoptosis in human PC3 cells assessed as early apoptotic cells at 0.16 uM after 72 hrs by Annexin V-APC/7-AAD or propidium iodide staining-based flow cytometric analysis (reference value: 4.09%). The data set is classed as functional.
Data set [21] relates to PC-3. The data set can be described thus: Induction of apoptosis in human PC3 cells assessed as late apoptotic cells at 0.16 uM after 72 hrs by Annexin V-APC/7-AAD or propidium iodide staining-based flow cytometric analysis (reference value: 4.74%). In kind it is functional.
The test system of data set [22] is PC-3. In words: Induction of apoptosis in human PC3 cells assessed as early apoptotic cells at 1.25 uM after 72 hrs by Annexin V-APC/7-AAD or propidium iodide staining-based flow cytometric analysis (reference value: 4.09%). The data set is classed as functional.
The nature of data set [23]: Induction of apoptosis in human LO2 cells assessed as viable cells at 1.25 uM after 72 hrs by Annexin V-FITC/7-AAD or propidium iodide staining-based flow cytometric analysis (reference value: 94.26%). In kind it is cell-based, L02. The note with it: read-out: Activity.
Data set [24] deals with L02. The data set can be described thus: Induction of apoptosis in human LO2 cells assessed as early apoptotic cells at 1.25 uM after 72 hrs by Annexin V-FITC/7-AAD or propidium iodide staining-based flow cytometric analysis (reference value: 3.65%). The note with it: l02, 72 h. In kind it is cell-based.
In data set [25] the test system is L02. In words: Induction of apoptosis in human LO2 cells assessed as late apoptotic cells at 1.25 uM after 72 hrs by Annexin V-FITC/7-AAD or propidium iodide staining-based flow cytometric analysis (reference value: 0.11%). In kind it is cell-based. As to conditions: l02, 72 h.
Data set [26] has as its system PC-3. In words: Induction of apoptosis in human PC3 cells assessed as reduction in mitochondrial membrane potential after 48 hrs by JC-1 staining-based flow cytometric analysis. In kind it is functional, cell-based. In short, it runs like this: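 After overnight culture, PC-3 cells were treated in triplicate with 0, 0.16, 0.31 or 1.25 μM, or vehicle, for 48 h. They were then loaded with JC-1, and the proportion with depolarized mitochondrial membrane potential was counted by flow cytometry.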

As for `O=C(NCCCOc1no[n+]([O-])c1S(=O)(=O)c1ccccc1)[C@H]1O[C@@H](Oc2cc3oc(-c4ccc(OCc5ccccc5)cc4)cc(=O)c3c(O)c2OCc2ccccc2)[C@H](O)[C@@H](O)[C@@H]1O`, the Activity in the data set on HepG2 [1] came out at 32.13%; in the data set on HepG2 [2] it was 17.54%; in the data set on HepG2 [3], 50.45%; in the data set on HepG2 [4], 69.63%; in the data set with HepG2 [9] it was 3.85%; in the data set on L02 [11], 2.27%. Besides, the Activity with L02 [12] came out at 1.53%. For the same molecule, the outcome in the data set on HepG2 [5], in the data set on HepG2 [6], with HepG2 [7] and in the data set on HepG2 [13] was Active. For the same molecule, the viability at 0.3 µM with HepG2 [8] is 79.6%. The viability at 1.2 µM with HepG2 [10] came out at 41.8%.

For `COc1ccc(-c2cc(=O)c3c(O)c(OC)c(O[C@@H]4O[C@H](C(=O)NCCOc5no[n+]([O-])c5S(=O)(=O)c5ccccc5)[C@@H](O)[C@H](O)[C@H]4O)cc3o2)cc1`, the Activity with PC-3 [14] worked out at 50.05%; in the data set with PC-3 [15], 11.62%; with PC-3 [16] it was 43.3%; with PC-3 [20], 3.71%; in the data set on PC-3 [21] it was 12.75%; in the data set with PC-3 [22], 14.91%. Further, the Activity with L02 [24] was 17.35%; in the data set with L02 [25], 2.95%; in the data set on PC-3 [26] it was “Dose-dependent effect”. The result in the data set with PC-3 [17], in the data set on PC-3 [18] and in the data set with PC-3 [19] was Active. In addition, the viability at 72 h, 1.25 µM in [23] is 78.4%.
